Experimental data as given in ChEMBL document CHEMBL1123827, “Alpha 2-adrenergic agonists/antagonists: the synthesis and structure-activity relationships of a series of indolin-2-yl and tetrahydroquinolin-2-yl imidazolines” (J Med Chem, 1987).

What was measured:
[1] = target: T1, Adrenergic receptor alpha-2 (Rattus norvegicus, UniProt P22086+P19328+P22909); test: The compound was evaluated for the alpha-2 adrenergic receptor activity in rat vas deferens.
T1 sequence (P22086 whole entry): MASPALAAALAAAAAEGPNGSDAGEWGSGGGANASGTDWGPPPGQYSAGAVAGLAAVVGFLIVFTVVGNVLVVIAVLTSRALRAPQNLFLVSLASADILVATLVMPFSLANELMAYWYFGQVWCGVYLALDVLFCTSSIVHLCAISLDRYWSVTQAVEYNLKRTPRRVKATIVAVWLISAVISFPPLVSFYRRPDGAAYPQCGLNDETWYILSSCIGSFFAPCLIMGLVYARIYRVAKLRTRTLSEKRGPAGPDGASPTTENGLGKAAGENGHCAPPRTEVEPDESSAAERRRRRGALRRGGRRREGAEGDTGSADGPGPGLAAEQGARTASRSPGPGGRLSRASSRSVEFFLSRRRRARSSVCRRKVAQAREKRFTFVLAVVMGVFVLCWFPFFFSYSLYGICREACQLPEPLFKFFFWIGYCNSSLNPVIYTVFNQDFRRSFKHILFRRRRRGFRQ
T1 sequence (P19328 whole entry): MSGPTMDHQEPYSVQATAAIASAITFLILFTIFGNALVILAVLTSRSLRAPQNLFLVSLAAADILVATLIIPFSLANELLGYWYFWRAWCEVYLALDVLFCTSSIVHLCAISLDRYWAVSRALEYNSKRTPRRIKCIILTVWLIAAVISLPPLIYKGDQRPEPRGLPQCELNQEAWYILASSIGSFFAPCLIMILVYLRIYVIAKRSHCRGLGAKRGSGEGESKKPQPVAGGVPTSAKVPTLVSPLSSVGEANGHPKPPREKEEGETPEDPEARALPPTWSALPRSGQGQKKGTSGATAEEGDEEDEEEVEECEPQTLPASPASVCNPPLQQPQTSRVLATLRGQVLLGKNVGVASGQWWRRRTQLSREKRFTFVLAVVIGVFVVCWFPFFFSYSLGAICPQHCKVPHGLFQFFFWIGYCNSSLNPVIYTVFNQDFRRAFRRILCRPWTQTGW
T1 sequence (P22909 whole entry): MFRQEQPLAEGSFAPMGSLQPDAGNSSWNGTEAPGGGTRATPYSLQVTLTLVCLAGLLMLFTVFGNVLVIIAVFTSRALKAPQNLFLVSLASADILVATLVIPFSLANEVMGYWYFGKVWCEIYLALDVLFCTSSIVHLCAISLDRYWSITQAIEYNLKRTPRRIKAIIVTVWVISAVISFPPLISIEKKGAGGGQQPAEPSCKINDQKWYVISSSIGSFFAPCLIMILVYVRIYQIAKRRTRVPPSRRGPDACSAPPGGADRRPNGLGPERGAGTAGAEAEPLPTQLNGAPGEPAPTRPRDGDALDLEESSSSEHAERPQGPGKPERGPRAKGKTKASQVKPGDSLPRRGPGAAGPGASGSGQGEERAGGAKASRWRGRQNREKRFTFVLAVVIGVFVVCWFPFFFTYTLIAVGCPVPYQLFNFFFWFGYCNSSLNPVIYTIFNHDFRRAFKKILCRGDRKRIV
Outline: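 Isolated vasa deferentia from Sprague-Dawley rats (180–250 g) mounted between platinum ring electrodes at 1 g resting tension in oxygenated Krebs at 37 °C. Single-pulse electrical stimulation (1 ms, 0.15 Hz, lowest voltage giving maximal contraction); inhibition of twitch contractions gives IC50 for agonists. Mean of at least three experiments, separate animals.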

[2] = target: T1, Adrenergic receptor alpha-2; test: Binding affinity against alpha-2 adrenergic receptor was determined by the displacement of [3H]clonidine from rat brain cortical membranes; assay type: cell membranes, Membrane

## CSC[C@@]1(C2=NCCN2)Cc2ccccc2N1C
[1]
  IC50: 0.179 µM
[2]
  Ki: 0.0132 µM
